ChEMBL document CHEMBL1127484, “5-Aryl-3-(alkylthio)-4H-1,2,4-triazoles as selective antagonists of strychnine-induced convulsions and potential antispastic agents” (J Med Chem, 1994)

Legend:
Mus musculus [1] = assay: Effective dose required for antagonist activity against pentylenetetrazole-induced seizures in mice when administered intraperitoneally; Range is 25-50; type: functional; conditions: ip
How it was run: (§1)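 CD-1 male mice (18–26 g), groups of 5 or 10, housed individually, dosed ip in distilled H2O or H2O/Tween 80. Convulsant given 30 min later. Strychnine sulfate 2.7 mg/kg ip: protection = no tonic extension >15 min. MES 50 mA, 0.2 s, corneal: no tonic hind-limb extension. PTZ 60 mg/kg iv: no clonic seizures for 2 min. MPA 100 mg/kg iv: no seizures for 5 min. ED50 by quantal analysis from ≥4 doses, ≥10 mice each.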

Mus musculus [2] = assay: Effective dose required for antagonist activity against maximal electroshock induced seizures in mice when administered intraperitoneally; Range is 100-200; type: functional; conditions: ip; how it was run: as §1
[3] = Dose encompassing the 50% lethal effect was recorded when administered intraperitoneally in mice; type: ADME, organism-based; conditions: mouse, in vivo, ip
How it was run: (§2)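 Deaths were recorded over the 7 days after dosing. The estimated LD50 was taken as the dose range spanning 50% lethality.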

Mus musculus [4] = assay: Effective dose required for antagonist activity against strychnine induced seizures in mice when administered intraperitoneally; type: functional; conditions: ip; how it was run: as §1
Mus musculus [5] = assay: Effective dose required for antagonist activity against 3-mercaptopropionic-acid-induced seizures in mice when administered intraperitoneally; Range is 100-200; type: functional; conditions: ip; how it was run: as §1
Mus musculus [6] = assay: Effective dose required for antagonist activity against 3-mercaptopropionic-acid induced seizures in mice when administered intraperitoneally; type: functional; conditions: ip; how it was run: as §1
Mus musculus [7] = assay: Effective dose required for antagonist activity against maximal electroshock induced seizures in mice when administered intraperitoneally; type: functional; conditions: ip; how it was run: as §1
Mus musculus [8] = assay: Effective dose required for antagonist activity against pentylenetetrazole-induced seizures in mice when administered intraperitoneally; Range is 100-200; type: functional; conditions: ip; how it was run: as §1
Mus musculus [9] = assay: Effective dose required for antagonist activity against pentylenetetrazole-induced seizures in mice when administered intraperitoneally; Range is 50-100; type: functional; conditions: ip; how it was run: as §1
Mus musculus [10] = assay: Effective dose required for antagonist activity against pentylenetetrazole-induced seizures in mice when administered intraperitoneally; type: functional; conditions: ip; how it was run: as §1
[11] = Dose encompassing the 50% lethal effect was recorded when administered intraperitoneally in mice; Range is 400-800; type: ADME, organism-based; conditions: mouse, in vivo, ip; how it was run: as §2
Mus musculus [12] = assay: Effective dose required for antagonist activity against strychnine induced seizures in mice when administered intraperitoneally; Range is 50-100; type: functional; conditions: ip; how it was run: as §1
Mus musculus [13] = assay: Effective dose required for antagonist activity against 3-mercaptopropionic-acid-induced seizures in mice when administered intraperitoneally; Range 100-200; type: functional; conditions: ip; how it was run: as §1
Mus musculus [14] = assay: Effective dose required for antagonist activity against pentylenetetrazole-induced seizures in mice when administered intraperitoneally; Range 100-200; type: functional; conditions: ip; how it was run: as §1
[15] = Dose encompassing the 50% lethal effect was recorded when administered intraperitoneally in mice; 400-800; type: ADME, organism-based; conditions: mouse, in vivo, ip; how it was run: as §2
Mus musculus [16] = assay: Effective dose required for antagonist activity against pentylenetetrazole-induced seizures in mice when administered intraperitoneally; 100-200; type: functional; conditions: ip; how it was run: as §1

| Structure (SMILES) | LD50 [3] | ED50 (Mus musculus [4]) | ED50 (Mus musculus [6]) | ED50 (Mus musculus [7]) | ED50 (Mus musculus [10]) | also measured |
| --- | --- | --- | --- | --- | --- | --- |
| CCn1c(SC)nnc1-c1ccccc1F | > 800 mg/kg | 75 mg/kg |  |  |  | ED50 (Mus musculus [1]): 50 mg/kg; ED50 (Mus musculus [2]): 200 mg/kg; ED50 (Mus musculus [5]): 200 mg/kg |
| CC[S+]([O-])c1nnc(-c2ccccc2)n1C (stereo unspecified) | > 800 mg/kg |  | > 200 mg/kg | > 200 mg/kg |  | ED50 (Mus musculus [8]): 200 mg/kg |
| CSc1nc(-c2ccc(Cl)cc2)nn1C | > 800 mg/kg | > 200 mg/kg | > 200 mg/kg | > 200 mg/kg |  | ED50 (Mus musculus [9]): 100 mg/kg |
| CCCC(CCC)C(=O)O [VALPROIC ACID] |  | > 200 mg/kg |  | > 200 mg/kg |  | ED50 (Mus musculus [8]): 200 mg/kg |
| CSc1nnc(-c2ccc(F)cc2)n1C | > 800 mg/kg | 33.4 mg/kg | > 200 mg/kg | > 200 mg/kg | > 200 mg/kg |  |
| CCSc1nnc(-c2ccccc2F)n1C |  |  | > 200 mg/kg |  |  | LD50 [11]: 800 mg/kg; ED50 (Mus musculus [2]): 200 mg/kg; ED50 (Mus musculus [9]): 100 mg/kg |
| Cn1c(-c2cccc3ccccc23)nnc1S(C)(=O)=O | > 800 mg/kg | > 200 mg/kg | > 200 mg/kg | > 200 mg/kg | > 200 mg/kg |  |
| CCS(=O)(=O)c1nnc(-c2ccccc2)n1C | > 800 mg/kg |  |  | > 200 mg/kg |  | ED50 (Mus musculus [9]): 100 mg/kg; ED50 (Mus musculus [5]): 200 mg/kg |
| CSc1nnc(-c2ccc(Cl)cc2)n1C | > 800 mg/kg | 28.1 mg/kg |  | > 200 mg/kg | > 200 mg/kg |  |
| Cn1c(-c2ccccc2F)nnc1[S+](C)[O-] (stereo unspecified) | > 800 mg/kg | 20 mg/kg | > 200 mg/kg | > 200 mg/kg | 57.9 mg/kg |  |
| Cn1nc(S(C)(=O)=O)nc1-c1ccccc1 | > 800 mg/kg | > 200 mg/kg | > 200 mg/kg | > 200 mg/kg | > 200 mg/kg |  |
| Cn1nc(-c2ccccc2)nc1S(C)(=O)=O | > 800 mg/kg | > 200 mg/kg | > 200 mg/kg | > 200 mg/kg | > 200 mg/kg |  |
| Cc1ccc(-c2nnc([S+](C)[O-])n2C)cc1 (stereo unspecified) | > 800 mg/kg |  | > 200 mg/kg | > 200 mg/kg | > 200 mg/kg | ED50 (Mus musculus [12]): 100 mg/kg |
| Cn1c(-c2cccs2)nnc1S(C)(=O)=O | > 800 mg/kg | > 200 mg/kg | > 200 mg/kg | > 200 mg/kg | > 200 mg/kg |  |
| Cn1nc(-c2ccc(Cl)cc2)nc1S(C)(=O)=O | > 800 mg/kg | > 200 mg/kg | > 200 mg/kg | > 200 mg/kg | > 200 mg/kg |  |
| CSc1nnc(-c2ccccc2)n1C | > 800 mg/kg | 37.8 mg/kg |  | > 200 mg/kg |  | ED50 (Mus musculus [13]): 200 mg/kg; ED50 (Mus musculus [14]): 200 mg/kg |
| CSc1nnc(-c2ccccc2F)n1C |  | 8.8 mg/kg |  | > 200 mg/kg | 61.3 mg/kg | LD50 [11]: 800 mg/kg |
| CSc1nnc(-c2ccccc2Cl)n1C |  | > 50 mg/kg | > 50 mg/kg | > 50 mg/kg | > 50 mg/kg | LD50 [11]: 800 mg/kg |
| CSc1n[nH]c(-c2ccc(F)cc2)n1 | > 800 mg/kg | > 200 mg/kg | > 200 mg/kg | > 200 mg/kg | > 200 mg/kg |  |
| CSc1nnc(-c2cccc(F)c2)n1C | > 800 mg/kg | 13.8 mg/kg | > 200 mg/kg | > 200 mg/kg | > 200 mg/kg |  |

| Structure (SMILES) | LD50 [3] | ED50 (Mus musculus [4]) | ED50 (Mus musculus [6]) | ED50 (Mus musculus [7]) | ED50 (Mus musculus [10]) | also measured |
| --- | --- | --- | --- | --- | --- | --- |
| O=C1NC(=O)C(c2ccccc2)(c2ccccc2)N1 [PHENYTOIN] |  | > 200 mg/kg | 89 mg/kg | 25.9 mg/kg | > 32 mg/kg |  |
| COc1ccc(-c2nnc(S(C)(=O)=O)n2C)cc1 | > 800 mg/kg | > 200 mg/kg | > 200 mg/kg | > 200 mg/kg | > 200 mg/kg |  |
| Cn1nc([S+](C)[O-])nc1-c1ccccc1 (stereo unspecified) | > 800 mg/kg | > 200 mg/kg | > 200 mg/kg | > 200 mg/kg | > 200 mg/kg |  |
| CN1C(=O)CN=C(c2ccccc2)c2cc(Cl)ccc21 [DIAZEPAM] |  | 40.6 mg/kg | 0.9 mg/kg | 14.8 mg/kg | 1.5 mg/kg |  |
| Cn1c(-c2cccc3ccccc23)nnc1[S+](C)[O-] (stereo unspecified) | > 800 mg/kg | > 200 mg/kg | > 200 mg/kg | > 200 mg/kg | > 200 mg/kg |  |
| COc1ccc(-c2nnc(SC)n2C)cc1 |  | > 100 mg/kg | > 100 mg/kg | > 100 mg/kg | > 100 mg/kg | LD50 [11]: 800 mg/kg |
| Cn1c(-c2ccccc2F)nnc1S(C)(=O)=O | > 800 mg/kg | 17.6 mg/kg | > 100 mg/kg | > 100 mg/kg | > 100 mg/kg |  |
| CC[S+]([O-])c1nnc(-c2ccccc2F)n1C (stereo unspecified) | > 800 mg/kg | 32.7 mg/kg | > 200 mg/kg |  | > 200 mg/kg | ED50 (Mus musculus [2]): 200 mg/kg |
| CSc1nnc(-c2cccc3ccccc23)n1C | > 800 mg/kg | > 200 mg/kg | > 200 mg/kg | > 200 mg/kg | > 200 mg/kg |  |
| CCSc1nnc(-c2ccccc2)n1C |  | > 200 mg/kg | > 200 mg/kg | > 200 mg/kg |  | LD50 [15]: 800 mg/kg; ED50 (Mus musculus [16]): 200 mg/kg |
| CSc1nnc(-c2ccc(C)cc2)n1C |  |  | > 100 mg/kg | > 100 mg/kg | > 100 mg/kg | LD50 [11]: 800 mg/kg; ED50 (Mus musculus [12]): 100 mg/kg |
| CCS(=O)(=O)c1nnc(-c2ccccc2F)n1C | > 800 mg/kg | 85.8 mg/kg | > 200 mg/kg | > 200 mg/kg |  | ED50 (Mus musculus [8]): 200 mg/kg |
| CSc1nc(-c2ccccc2)nn1C | > 800 mg/kg | > 200 mg/kg | > 200 mg/kg |  |  | ED50 (Mus musculus [2]): 200 mg/kg; ED50 (Mus musculus [9]): 100 mg/kg |
| Cn1c(-c2cccc(F)c2)nnc1S(C)(=O)=O | > 800 mg/kg | 12.1 mg/kg | > 200 mg/kg | > 200 mg/kg | > 200 mg/kg |  |
| Cn1nc(-c2cccc(F)c2)nc1S(C)(=O)=O |  | > 100 mg/kg | > 100 mg/kg | > 100 mg/kg | > 100 mg/kg | LD50 [11]: 800 mg/kg |
| CSc1nc(-c2ccccc2)n(C)n1 | > 800 mg/kg | > 100 mg/kg | > 100 mg/kg | > 100 mg/kg | > 100 mg/kg |  |
| Cn1c(-c2ccccc2)nnc1[S+](C)[O-] (stereo unspecified) |  | 18.6 mg/kg | > 100 mg/kg | > 100 mg/kg | > 100 mg/kg | LD50 [11]: 800 mg/kg |
| CSc1nnc(-c2cccs2)n1C |  | 34.1 mg/kg | > 100 mg/kg | > 100 mg/kg | > 100 mg/kg | LD50 [11]: 800 mg/kg |
| Cc1ccc(-c2nnc(S(C)(=O)=O)n2C)cc1 | > 800 mg/kg | > 200 mg/kg | > 200 mg/kg | > 200 mg/kg | > 200 mg/kg |  |
| COc1ccc(-c2nnc([S+](C)[O-])n2C)cc1 (stereo unspecified) |  |  | > 100 mg/kg | > 100 mg/kg | > 100 mg/kg | LD50 [11]: 800 mg/kg; ED50 (Mus musculus [12]): 100 mg/kg |
